# Bioassay records from PubChem.
# PPC-1+TRAIL kill = compounds killing PPC-1 cancer cells with TRAIL present (potentiator screen, no TRAIL-free arm); PPC-1 cells + TRAIL, ATPLite viability luminescence; cell killing (% activity), % at 4 µM or 5 µM; 0.41% of 220,000 active; AID 1443;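 active = cell killing above 50% in the first pass at 4 µM, then a duplicate retest at 5 µM averaging 50% or more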
# C8 TRAIL sens = caspase-8 TRAIL sensitization | NB7+C8 cells + TRAIL, ATPlite viability luminescence | inhibition (viability loss, TRAIL sensitization), % at 10 µM | 1% of 360,000 active | AID 624354;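 active = compounds causing at least 50% loss of cell viability in the single-dose screen, relative to plate controls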
# FLuc inh counter = inhibits firefly luciferase, flagging false hits in luciferase inhibition screens. 1.5% of 200,000 active. inhibition, % at 10 µM. ATPLite firefly luciferase biochemical luminescence, 10 min. AID 1006;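 active = inhibition above about 50% when tested at 10 µM, limit read from the data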
# Target sequence (P08659 whole entry, looked up): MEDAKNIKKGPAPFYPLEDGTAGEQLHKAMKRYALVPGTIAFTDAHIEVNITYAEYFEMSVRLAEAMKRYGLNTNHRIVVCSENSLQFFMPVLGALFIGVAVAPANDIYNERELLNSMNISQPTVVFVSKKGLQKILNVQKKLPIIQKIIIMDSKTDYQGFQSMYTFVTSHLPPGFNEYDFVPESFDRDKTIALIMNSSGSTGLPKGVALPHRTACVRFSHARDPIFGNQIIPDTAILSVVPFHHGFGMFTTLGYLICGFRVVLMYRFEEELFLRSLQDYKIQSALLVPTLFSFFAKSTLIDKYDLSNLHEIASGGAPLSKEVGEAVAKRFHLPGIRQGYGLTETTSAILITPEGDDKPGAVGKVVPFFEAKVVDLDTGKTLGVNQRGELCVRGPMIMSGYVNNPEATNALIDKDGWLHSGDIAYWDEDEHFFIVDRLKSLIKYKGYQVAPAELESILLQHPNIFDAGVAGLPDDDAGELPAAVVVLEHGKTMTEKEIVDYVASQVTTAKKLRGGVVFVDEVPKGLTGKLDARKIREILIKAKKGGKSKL
# FLuc act counter = affects firefly luciferase, flagging false hits in luciferase stimulation screens | ATPlite luciferase biochemical, luminescence, 10 min; 0 = ATP-free wells, 1 = DMSO control | activation factor at 10 µM | AID 1027 | 200,000 tested, under 10 active | P08659;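 active = luciferase activation factor, scaled between plate controls, of at least 2 with compound at 10 µM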
#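 System: Luciferase/luciferin detection reagent, cell-free biochemical luciferase assay | Medium: PBS buffer for ATP | Dosing: Test compounds dosed from 2 mM stocks in 100% DMSO | Timing: 10 min at ambient temperature | Signal: Luminescence measurement of luciferase light output | Evaluation: Luciferase activation, seen as luminescence increase over controls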
# PPC1 cytotox = kills PPC-1 cells; cytotoxicity, % at 5 µM; shares compounds with PPC-1+TRAIL kill; 50% of 1,200 active; PPC-1 viability, ATPlite luminescence, overnight; AID 1447;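 active = reconfirmed compounds whose average cytotoxicity reaches 50% or more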
# Numbers stand for hits; 0 = inactive; - = not tested or not shown. Only some compounds are listed: those with a hit (about 1.5% of all), similar ones and a draw of the others.
SMILES,PPC-1+TRAIL kill,C8 TRAIL sens,FLuc inh counter,FLuc act counter,others
COc1ccc(-c2nc3ccccn3c2CN2CCN(c3ccccc3F)CC2)cc1,0,0,0,0,
O=C(O)CN1C(=O)CC(c2ccccc2)CC1=O,-,0,-,-,
O=C1c2ccccc2-c2nnc(-c3ccc(F)cc3)cc21,78,83,79,0,PPC1 cytotox=79
CC(C)n1cnc2cc(NCc3ccco3)ccc21,0,0,58,0,
Cc1ccc(-c2cc3c(nn2)-c2ccccc2C3=O)cc1,90,93,-,-,PPC1 cytotox=92
CC(=O)Nc1nnc(CSCc2ccccc2F)s1,0,0,-,-,
COC(=O)c1ccc(NC(=O)CN(C)S(=O)(=O)c2ccc(OC)c(C)c2)cc1,0,0,0,0,PPC1 cytotox=0
COc1nc(Nc2nc3ccccc3c(=O)[nH]2)nc2ccc(C)cc12,51,0,-,-,PPC1 cytotox=51
Cc1occc1C(=O)Nc1sccc1C(N)=O,-,0,-,-,
CC(C)c1ccc(NC(=O)NCc2cccnc2)cc1,-,0,-,-,
O=C1c2ccccc2-c2nnc(-c3ccc(O)cc3)cc21,69,0,90,0,PPC1 cytotox=64
Cc1ccc(C(=O)Nc2ccc(CC(=O)O)cc2)o1,0,0,0,0,
C[C@H](NC(=O)c1ncn2c1c(=O)[nH]c1ccccc12)c1ccccc1,-,0,-,-,
Cc1cnc(NC(=O)COc2ccccc2Cl)s1,60,77,91,0,PPC1 cytotox=59
COC(=O)c1c(C)[nH]c(C(=O)C(C)OC(=O)c2cnc(C)cn2)c1C (configuration not stated),-,0,-,-,
O=c1cc(-c2ccccc2)oc2ccc3ccccc3c12,-,88,-,-,
Cc1ccc(-c2cc(C(=O)NCc3cccs3)no2)cc1,0,0,0,0,PPC1 cytotox=0
O=C1c2ccccc2-c2nc3ccccc3cc21,-,0,-,-,
Nc1ccc(Sc2cc(Cl)nc(N)n2)cc1,0,-,0,0,
CCOC(=O)c1ccccc1NC(=O)CSc1ccc(-c2cccnc2)nn1,0,0,0,0,PPC1 cytotox=0
C/C(=N\Nc1cccc2cccnc12)c1ccc(C)cc1,0,0,62,0,
Cc1ccc(CSc2ncccc2C(=O)O)cc1,0,0,0,0,
C[C@H](NC(=O)c1ncn2c1c(=O)[nH]c1ccc(Br)cc12)c1ccccc1,-,91,-,-,
Cc1ccc(C(=O)NNC(=O)CCC(=O)Nc2cc(C)on2)cc1,0,0,0,0,
COc1ccccc1NC(=O)c1nc(S(=O)(=O)Cc2ccccc2)ncc1Cl,-,94,-,-,
SMILES,PPC-1+TRAIL kill,C8 TRAIL sens,FLuc inh counter,FLuc act counter,others
COc1cccc(C(C(=O)NCc2ccccc2)N2CCN(c3ccccc3F)CC2)c1OC (configuration not stated),-,0,-,-,
Cc1ccccc1-c1cc2c(nn1)-c1ccccc1C2=O,0,55,77,0,PPC1 cytotox=0
CN=c1scc(-c2cccs2)n1/N=C/c1ccccc1O,74,94,94,0,
CC1CCc2nc(NC(=O)C3CC3)sc2C1 (configuration not stated),0,0,0,0,
Cc1cccc(-n2ncc3c(N4CCOCC4)ncnc32)c1,79,84,94,0,PPC1 cytotox=78
Oc1cccnc1Sc1cccc(C(F)(F)F)c1,-,0,-,-,
C(=N\Nc1nc2ccccc2[nH]1)/c1ccccn1,79,91,96,0,PPC1 cytotox=80
CCS(=O)(=O)c1ncc(Cl)c(C(=O)Nc2ccccc2OC)n1,-,89,-,-,
Cc1c(CN2CCC(CO)(CCOc3ccccc3)CC2)[nH]c2c(Cl)cccc12,0,0,0,0,
C/C(=N\NC(=O)c1ccc(F)cc1)c1cccc(NC(=O)c2cccc(F)c2)c1,-,0,-,-,
CC(C)NC(=O)CSc1nc(N)c(-c2ccccc2)c(=O)[nH]1,0,0,0,0,
COc1ccc(-n2nc3cc(C)c(NC(C)=O)cc3n2)cc1,64,74,81,0,PPC1 cytotox=60
O=C(COC(=O)c1cccc(Br)c1)NCCNC(=O)COC(=O)c1cccc(Br)c1,-,0,-,-,
CS(=O)(=O)c1cccc(C(=O)Nc2ccc3c(c2)OCCCO3)c1,-,0,-,-,
c1ccc(-c2noc(-c3ccc4ccccc4c3)n2)nc1,0,87.3,96.5,0,
O=C(C1Cc2ccccc2CN1S(=O)(=O)c1ccc(F)cc1)N1CCCCC1 (configuration not stated),0,0,0,0,PPC1 cytotox=0
COCCNS(=O)(=O)c1ccc(C)c(C)c1C,0,0,0,0,
Cc1nn(C)cc1/C=C/C(=O)c1cccs1,0,0,63,0,PPC1 cytotox=0
Cc1cccc(N=C2NN=C(c3ccc4c(c3)OCCO4)CS2)c1,0,0,81,0,PPC1 cytotox=0
CN(C)CCCNC(=O)c1ccccn1,0,0,0,0,
CCNC(=S)N/N=C/c1sc(N2CCCCC2)nc1-c1cccs1,0,0,62,0,PPC1 cytotox=0
CCN(CC)CCNC(=O)c1ccc2c(c1NCCO)C(=O)c1ccccc1C2=O,0,95,-,-,PPC1 cytotox=0
CCCn1c(SCC(=O)NNC(=O)c2ccc(C)cc2)nnc1C(C)C,-,0,-,-,
O=C(Nc1nccs1)c1cn2ccccc2n1,61,0,-,-,PPC1 cytotox=59
O=C(COc1ccccc1Cl)OCC(=O)N1CCN(S(=O)(=O)c2ccccc2)CC1,0,0,0,0,PPC1 cytotox=0
SMILES,PPC-1+TRAIL kill,C8 TRAIL sens,FLuc inh counter,FLuc act counter,others
Cc1ccc(/C=N\Nc2nc3ccc(Cl)cc3[nH]2)o1,0,0,0,0,PPC1 cytotox=0
O=C(Nc1nc2ccccc2[nH]1)c1cccc(Br)c1,-,0,-,-,
CN1C(=O)/C(=C2\SC(N3CCCCCC3)=NC2=O)c2ccccc21,59,51,79,0,PPC1 cytotox=0
Cc1cc(NC(=O)CSc2nnc(-c3cccc(F)c3)n2N)no1,-,0,-,-,
CC1(C)Cc2nc3sc4c(SCC(=O)O)ncnc4c3cc2CO1,71,76,-,-,PPC1 cytotox=75
O=C(Nc1cc(S(=O)(=O)N2CCCCCC2)ccc1OCC(F)(F)F)c1cnccn1,-,0,-,-,
Fc1ccccc1-c1ccc(/C=N/Nc2nc3ccccc3[nH]2)o1,80,79,93,0,PPC1 cytotox=78
COC(=O)C1C(=O)c2c([nH]c(C(=O)OC3CCCCCC3)c2C)CC1C (configuration not stated),0,0,0,0,
Cc1ccc(CONC(=O)c2ccc(Cl)cc2)cc1,-,0,-,-,
CCOC1(/N=C(\C)NS(=O)(=O)c2ccc(Cl)cc2)C(C)=CC(=O)C=C1C,0,0,0,0,
Cc1cccc(-n2ncc3c(NCCCO)ncnc32)c1,0,0,53,0,
O=C(/C=C/c1ccc2c(c1)OCO2)Nc1cccnc1,60,70,87,0,PPC1 cytotox=57
Cc1ccc(/C=C(\C#N)c2nc3ccccc3[nH]2)s1,51,61,0,0,PPC1 cytotox=57
Cn1c(N/N=C/c2cc3ccccc3nc2Cl)nc2ccccc21,0,88,96,0,
